Measurements as given in ChEMBL document CHEMBL3421562, “Bioactive prenylated xanthones from the young fruits and flowers of Garcinia cowa” (J Nat Prod, 2015).
Converted amounts (≈) assume the structure as drawn.

Key:
Pseudomonas aeruginosa = experiment: Antibacterial activity against Pseudomonas aeruginosa TISTR 884 by 2-fold serial dilution method; format: functional
Bacillus subtilis = experiment: Antibacterial activity against Bacillus subtilis TISTR 008 by 2-fold serial dilution method; format: functional
Escherichia coli = experiment: Antibacterial activity against Escherichia coli TISTR 780 by 2-fold serial dilution method; format: functional
Salmonella typhimurium = experiment: Antibacterial activity against Salmonella typhimurium TISTR 292 by 2-fold serial dilution method; format: functional, Salmonella enterica subsp. enterica serovar Typhimurium
Staphylococcus aureus = experiment: Antibacterial activity against Staphylococcus aureus TISTR 1466 by 2-fold serial dilution method; format: functional
Bacillus cereus = experiment: Antibacterial activity against Bacillus cereus TISTR 688 by 2-fold serial dilution method; format: functional
Saccharomyces cerevisiae = experiment: Inhibition of Saccharomyces cerevisiae alpha-glucosidase using p-nitrophenyl alpha-D-glucoside as substrate at 100 uM preincubated for 0.5 hrs followed by substrate addition measured after 1 hr by colorimetric method relative to control
Summary of the method: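 Test compound at 100 μM; enzyme (0.4 U/mL) preincubated with compound 0.5 h at 37 °C in 50 mM K2HPO4−KH2PO4 buffer, 10% DMSO final; reaction started with p-nitrophenyl α-D-glucoside (3 mM), 1 h at 37 °C; stopped with 0.1 M Na2CO3; absorbance read at 405 nm; percent inhibition.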

[1] = Inhibition of Saccharomyces cerevisiae alpha-glucosidase using p-nitrophenyl alpha-D-glucoside as substrate preincubated for 0.5 hrs followed by substrate addition measured after 1 hr by colorimetric method
Summary of the method: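 Enzyme (0.4 U/mL) and compound preincubated 0.5 h at 37 °C in 50 mM K2HPO4−KH2PO4 buffer, final DMSO 10%; p-nitrophenyl α-D-glucoside (3 mM) added, further 1 h at 37 °C; terminated with 0.1 M Na2CO3, A405 read immediately as relative hydrolysis rate; IC50 determined; acarbose positive control.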

Compound | MIC (Pseudomonas aeruginosa) | MIC (Bacillus subtilis) | MIC (Escherichia coli) | MIC (Salmonella typhimurium; Salmonella enterica) | MIC (Staphylococcus aureus) | MIC (Bacillus cereus) | inhibition (Saccharomyces cerevisiae) | IC50 [1] | MIC (Salmonella typhimurium; Salmonella enterica subsp. enterica serovar Typhimurium)
COc1c(O)c(CC=C(C)C)c2oc3cc(O)c(CC=C(C)C)c(O)c3c(=O)c2c1CC=C(C)C | 128 µg/mL (≈ 267 µM) | 32 µg/mL (≈ 66.9 µM) | > 128 µg/mL | 128 µg/mL (≈ 267 µM) | > 128 µg/mL | 32 µg/mL (≈ 66.9 µM) |  |  | 
COc1cc2oc3cc4c(c(O)c3c(=O)c2c(CC=C(C)C)c1OC)C=CC(C)(C)O4 | 128 µg/mL (≈ 303 µM) | 128 µg/mL (≈ 303 µM) | > 128 µg/mL | 64 µg/mL (≈ 151 µM) | > 128 µg/mL | 128 µg/mL (≈ 303 µM) | 62.2% | 26.2 µM | 
COc1c(O)cc2oc3cc(O)c(CC=C(C)C)c(O)c3c(=O)c2c1CC=C(C)C [MANGOSTIN] | 128 µg/mL (≈ 312 µM) | 8 µg/mL (≈ 19.5 µM) | 64 µg/mL (≈ 156 µM) | 64 µg/mL (≈ 156 µM) | 64 µg/mL (≈ 156 µM) | 8 µg/mL (≈ 19.5 µM) | 72% | 7.8 µM | 
COc1cc2oc3cc(OC)c(CC=C(C)C)c(O)c3c(=O)c2c(CC=C(C)C)c1O | 128 µg/mL (≈ 302 µM) | 128 µg/mL (≈ 302 µM) | > 128 µg/mL | 128 µg/mL (≈ 302 µM) | > 128 µg/mL | 128 µg/mL (≈ 302 µM) | 56.4% |  | 
COc1cc2oc3cc(O)c(OC)c(CC=C(C)C)c3c(=O)c2c(O)c1CC=C(C)C | 128 µg/mL (≈ 302 µM) | 4 µg/mL (≈ 9.42 µM) | > 128 µg/mL | 128 µg/mL (≈ 302 µM) | > 128 µg/mL | 16 µg/mL (≈ 37.7 µM) | 73.1% | 8.7 µM | 
COc1cc2c(=O)c3c(O)c(C/C=C(\C)CCC=C(C)C)c(O)cc3oc2cc1O [COWAXANTHONE] | 128 µg/mL (≈ 312 µM) | 64 µg/mL (≈ 156 µM) | > 128 µg/mL | 128 µg/mL (≈ 312 µM) | > 128 µg/mL | 64 µg/mL (≈ 156 µM) |  |  | 
CC(C)=CCC/C(C)=C\CC1(CC=C(C)C)C(=O)C(O)=Cc2oc3cc(O)cc(O)c3c(=O)c21 (stereo not drawn) [GARCINIANONE B] | 128 µg/mL (≈ 276 µM) | 2 µg/mL (≈ 4.31 µM) | 64 µg/mL (≈ 138 µM) | 64 µg/mL (≈ 138 µM) | 64 µg/mL (≈ 138 µM) | 2 µg/mL (≈ 4.31 µM) | 69.1% | 11.7 µM | 
COc1cc2oc3cc4c(c(O)c3c(=O)c2c(CC=C(C)C)c1O)C=CC(C)(C)O4 | 128 µg/mL (≈ 313 µM) | 128 µg/mL (≈ 313 µM) | > 128 µg/mL | 128 µg/mL (≈ 313 µM) | > 128 µg/mL | 128 µg/mL (≈ 313 µM) |  |  | 
COc1c(O)cc2oc3cc4c(c(O)c3c(=O)c2c1CC=C(C)C)C=CC(C)(C)O4 [MANGOSTANIN] | 128 µg/mL (≈ 313 µM) | 8 µg/mL (≈ 19.6 µM) | > 128 µg/mL | 128 µg/mL (≈ 313 µM) | 64 µg/mL (≈ 157 µM) | 4 µg/mL (≈ 9.79 µM) | 70.1% | 34.6 µM | 
CC(C)=CCCC1(C)C=Cc2c(c(O)cc3oc4cc5c(c(O)c4c(=O)c23)C=CC(C)(C)O5)O1 (stereo not drawn) | 128 µg/mL (≈ 278 µM) | 128 µg/mL (≈ 278 µM) | > 128 µg/mL | 64 µg/mL (≈ 139 µM) | > 128 µg/mL | 64 µg/mL (≈ 139 µM) |  |  | 
CN[C@H](CC(C)C)C(=O)N[C@H]1C(=O)N[C@@H](CC(N)=O)C(=O)N[C@H]2C(=O)N[C@H]3C(=O)N[C@H](C(=O)N[C@H](C(=O)O)c4cc(O)cc(O)c4-c4cc3ccc4O)[C@H](O)c3ccc(c(Cl)c3)Oc3cc2cc(c3O[C@@H]2O[C@H](CO)[C@@H](O)[C@H](O)[C@H]2O[C@H]2C[C@](C)(N)[C@H](O)[C@H](C)O2)Oc2ccc(cc2Cl)[C@H]1O [VANCOMYCIN] |  | 0.25 µg/mL (≈ 0.173 µM) |  |  | 0.25 µg/mL (≈ 0.173 µM) | 0.25 µg/mL (≈ 0.173 µM) |  |  | 
COc1cc2oc3cc(O)c4c(c3c(=O)c2c(O)c1CC=C(C)C)CCC(C)(C)O4 | > 128 µg/mL |  | > 128 µg/mL | 128 µg/mL (≈ 312 µM) | 128 µg/mL (≈ 312 µM) | 128 µg/mL (≈ 312 µM) |  |  | 
COc1cc2c(=O)c3c(O)c4c(cc3oc2cc1O)OC(C)(CCC=C(C)C)C=C4 (stereo not drawn) | 128 µg/mL (≈ 313 µM) | 64 µg/mL (≈ 157 µM) | > 128 µg/mL | 128 µg/mL (≈ 313 µM) | > 128 µg/mL | 32 µg/mL (≈ 78.3 µM) |  |  | 
COc1cc2oc3cc(O)c4c(c3c(=O)c2c(O)c1CC=C(C)C)C=CC(C)(C)O4 | 128 µg/mL (≈ 313 µM) | 128 µg/mL (≈ 313 µM) | > 128 µg/mL | 128 µg/mL (≈ 313 µM) | 128 µg/mL (≈ 313 µM) | 128 µg/mL (≈ 313 µM) | 50.8% |  | 
CC(C)=CCC/C(C)=C\CC1(C/C=C(\C)CCC=C(C)C)C(=O)C(O)=Cc2oc3cc(O)cc(O)c3c(=O)c21 (stereo not drawn) | 128 µg/mL (≈ 240 µM) | 8 µg/mL (≈ 15 µM) | 64 µg/mL (≈ 120 µM) | 64 µg/mL (≈ 120 µM) | 64 µg/mL (≈ 120 µM) | 8 µg/mL (≈ 15 µM) | 75.8% | 55.3 µM | 
CC(C)=CCC/C(C)=C/CC1(C/C=C(\C)CCC=C(C)C)C(=O)C(O)=Cc2oc3cc(O)cc(O)c3c(=O)c21 (stereo not drawn) | 128 µg/mL (≈ 240 µM) | 8 µg/mL (≈ 15 µM) | > 128 µg/mL | 64 µg/mL (≈ 120 µM) | > 128 µg/mL | 8 µg/mL (≈ 15 µM) | 62.9% | 36.4 µM | 
COc1c(O)cc2oc3cc(O)cc(O)c3c(=O)c2c1C/C=C(\C)CCC=C(C)C [RUBRAXANTHONE] | 64 µg/mL (≈ 156 µM) | 2 µg/mL (≈ 4.87 µM) | 64 µg/mL (≈ 156 µM) | 64 µg/mL (≈ 156 µM) | > 128 µg/mL | 4 µg/mL (≈ 9.75 µM) | 71.2% | 23.4 µM | 
COc1cc2oc3cc(OC)c(OC)c(CC=C(C)C)c3c(=O)c2c(O)c1CC=C(C)C | 128 µg/mL (≈ 292 µM) | 128 µg/mL (≈ 292 µM) | 64 µg/mL (≈ 146 µM) | 128 µg/mL (≈ 292 µM) | 128 µg/mL (≈ 292 µM) | > 128 µg/mL | 53.8% |  | 
GENTAMICIN | 2 µg/mL |  | 0.25 µg/mL |  |  |  |  |  | 0.125 µg/mL
CC(C)=CCC/C(C)=C/CC1(CC=C(C)C)C(=O)C(O)=Cc2oc3cc(O)cc(O)c3c(=O)c21 (stereo not drawn) [GARCINIANONE A] | 128 µg/mL (≈ 276 µM) | 2 µg/mL (≈ 4.31 µM) | 64 µg/mL (≈ 138 µM) | 64 µg/mL (≈ 138 µM) | 64 µg/mL (≈ 138 µM) | 4 µg/mL (≈ 8.61 µM) | 66.7% | 34 µM | 
COc1c(O)cc2oc3cc4c(c(O)c3c(=O)c2c1C/C=C(\C)CCC=C(C)C)C=CC(C)(C)O4 | 128 µg/mL (≈ 269 µM) | 64 µg/mL (≈ 134 µM) | 64 µg/mL (≈ 134 µM) | 128 µg/mL (≈ 269 µM) | 128 µg/mL (≈ 269 µM) | 64 µg/mL (≈ 134 µM) | 71.7% | 18.6 µM | 
C[C@H]1O[C@H](O[C@H]2[C@H](O)[C@@H](O)[C@@H](O[C@H]3[C@H](O)[C@@H](O)C(O)O[C@@H]3CO)O[C@@H]2CO)[C@H](O)[C@@H](O)[C@@H]1N[C@H]1C=C(CO)[C@@H](O)[C@H](O)[C@H]1O (stereo partly drawn) [ACARBOSE] |  |  |  |  |  |  |  | 8 µM | 
